Test [1] in a line: Growth inhibition of human M14 cells at 250 nM after 72 hrs by cell titer 96 cell proliferation assay. The class given is functional. The conditions noted are these: M14, 72 h, read-out: GI. The gist of the method: (§1)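 M14 cells seeded at 8×10^4 cells/mL in 96-well plates and left to adhere overnight. They were treated with 62.5, 125 or 250 nM compound or with DMSO control for up to 72 h. Dye was added for 4 h, followed by solubilization/stop solution, and absorbance was read at 570 nm, zeroed on medium-only wells. Inhibition is given as % versus control. Triplicates in three experiments.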

Test [2] in a line: Growth inhibition of human M14 cells at 250 nM after 24 hrs by cell titer 96 cell proliferation assay. The format is functional. Particulars: M14, 24 h, read-out: GI. In short, it runs like this:
as §1

The nature of test [3]: Growth inhibition of human M14 cells at 250 nM after 48 hrs by cell titer 96 cell proliferation assay. The class given is functional. The conditions noted are these: M14, 48 h, read-out: GI. The gist of the method:
as §1

In test [4] the target is T1, Telomerase reverse transcriptase (Homo sapiens, UniProt O14746). The test can be described thus: Inhibition of telomerase activity in human H125 cells using biotin-labeled TeloTAGGG as primer at 125 nM preincubated for 48 hrs followed by primer addition measured after 30 mins by PCR-ELISA. The format is cell-based. In short, it runs like this:
(§2)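 Cells treated 48 h with 31.2–250 nM, then washed, lysed, and the supernatants stored at −80°C. Extracts were incubated 30 min with biotin-labeled primer for telomeric repeat extension. Products plus internal standard were PCR-amplified, hybridized to digoxigenin probes, captured on streptavidin plates, detected with peroxidase antibody, and read at 450 nm. Heat-inactivated extract (95°C, 10 min) served as negative control. Inhibition is % of untreated means; triplicate.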
A general note: In an ELISA, binding on a coated surface is turned into a signal by an enzyme label.

Test [5] in a line: Growth inhibition of human HL60 cells at 250 nM after 24 hrs by trypan blue dye exclusion assay. The format is functional. The conditions noted are these: HL-60, 24 h, read-out: GI. In short, it runs like this:
(§3)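 Cells seeded at 5×10^4 cells/mL and left to adhere overnight. They were then exposed to 7.8–250 nM compound or to DMSO vehicle, 3 wells per treatment, at 37°C in 5% CO2 for 24, 48 or 72 h. Trypsinized cells were counted by hemocytometer, and viability was scored by trypan blue exclusion. Read-out is viable cell number, mean ± SE of triplicate wells, from a representative experiment of at least three.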

The nature of test [6]: Growth inhibition of human HT-29 cells at 250 nM after 24 hrs by trypan blue dye exclusion assay. Particulars: HT-29, 24 h, read-out: GI. The class given is functional. The gist of the method:
as §3

The test system of test [7] is SH-SY5Y. The test can be described thus: Induction of apoptosis in human SH-SY5Y cells assessed as increase in caspase 3/7 activation at 7.8 to 15.6 nM after 24 hrs by caspase-glo 3/7 luminescence assay. The format is functional, cell-based. In short, it runs like this:
(§4)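 SH-SY5Y cells seeded at 5×10^4 cells/mL and left to adhere overnight, then exposed to 7.8–31.2 nM for 24 h. Caspase-Glo 3/7 reagent, in a volume equal to the medium, was added for 1 h at 37°C. Luminescence from the cleaved aminoluciferin substrate was read and expressed relative to untreated control set at 1.0. DMSO-treated cells served as negative control. Triplicate wells.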

Test [8] concerns the target T1, Telomerase reverse transcriptase. Briefly: Inhibition of telomerase activity in human HT-29 cells using biotin-labeled TeloTAGGG as primer at 250 nM preincubated for 48 hrs followed by primer addition measured after 30 mins by PCR-ELISA. The format is cell-based. The gist of the method:
as §2

Test [9] has the same target. The test can be described thus: Inhibition of telomerase activity in human M14 cells using biotin-labeled TeloTAGGG as primer preincubated for 48 hrs followed by primer addition measured after 30 mins by PCR-ELISA. The format is cell-based. In short, it runs like this:
as §2

Test [10] shares this target. Briefly: Inhibition of telomerase activity in human M14 cells using biotin-labeled TeloTAGGG as primer at 125 nM preincubated for 48 hrs followed by primer addition measured after 30 mins by PCR-ELISA. The class given is cell-based. The gist of the method:
as §2

For test [11] the target is unchanged. Briefly: Inhibition of telomerase activity in human HT-29 cells using biotin-labeled TeloTAGGG as primer at 125 nM preincubated for 48 hrs followed by primer addition measured after 30 mins by PCR-ELISA. The format is cell-based. The gist of the method:
as §2

For test [12] the target is unchanged. The test can be described thus: Inhibition of telomerase activity in human HT-29 cells using biotin-labeled TeloTAGGG as primer at 31.2 nM preincubated for 48 hrs followed by primer addition measured after 30 mins by PCR-ELISA. The class given is cell-based. The gist of the method: as §2
The nature of test [13]: Growth inhibition of human H125 cells at 250 nM after 24 hrs by trypan blue dye exclusion assay. The class given is functional. Particulars: NCI-H125, 24 h, read-out: GI. The gist of the method: as §3
Test [14] in a line: Growth inhibition of human SH-SY5Y cells at 250 nM after 24 hrs by trypan blue dye exclusion assay. The class given is functional. Particulars: read-out: GI. The gist of the method:
as §3

The target in test [15] is T1, Telomerase reverse transcriptase. The test can be described thus: Inhibition of telomerase activity in human H125 cells using biotin-labeled TeloTAGGG as primer at 250 nM preincubated for 48 hrs followed by primer addition measured after 30 mins by PCR-ELISA. The format is cell-based. In short, it runs like this:
as §2

Test [16] has the same target. The test can be described thus: Inhibition of telomerase activity in human M14 cells using biotin-labeled TeloTAGGG as primer at 62.5 nM preincubated for 48 hrs followed by primer addition measured after 30 mins by PCR-ELISA. The class given is cell-based. In short, it runs like this: as §2
Test [17] shares this target. The test can be described thus: Inhibition of telomerase activity in human MCF7 cells using biotin-labeled TeloTAGGG as primer at 125 nM preincubated for 48 hrs followed by primer addition measured after 30 mins by PCR-ELISA. The format is cell-based. In short, it runs like this:
as §2

Test [18] shares this target. The test can be described thus: Inhibition of telomerase activity in human H125 cells using biotin-labeled TeloTAGGG as primer at 62.5 nM preincubated for 48 hrs followed by primer addition measured after 30 mins by PCR-ELISA. The class given is cell-based. In short, it runs like this: as §2
Test [19] has the same target. The test can be described thus: Inhibition of telomerase activity in human H125 cells using biotin-labeled TeloTAGGG as primer at 31.2 nM preincubated for 48 hrs followed by primer addition measured after 30 mins by PCR-ELISA. The class given is cell-based. The gist of the method: as §2
A short description of test [20]: Growth inhibition of human MCF7 cells at 250 nM after 24 hrs by trypan blue dye exclusion assay. The format is functional. The conditions noted are these: MCF7, 24 h, read-out: GI. The gist of the method:
as §3

Test [21] concerns the target T1, Telomerase reverse transcriptase. Briefly: Inhibition of telomerase activity in human HT-29 cells using biotin-labeled TeloTAGGG as primer at 62.5 nM preincubated for 48 hrs followed by primer addition measured after 30 mins by PCR-ELISA. The class given is cell-based. The gist of the method: as §2
For test [22] the target is unchanged. The test can be described thus: Inhibition of telomerase activity in human M14 cells using biotin-labeled TeloTAGGG as primer at 250 nM preincubated for 48 hrs followed by primer addition measured after 30 mins by PCR-ELISA. The format is cell-based. The gist of the method:
as §2

Test [23] has the same target. Briefly: Inhibition of telomerase activity in human MCF7 cells using biotin-labeled TeloTAGGG as primer preincubated for 48 hrs followed by primer addition measured after 30 mins by PCR-ELISA. The class given is cell-based. The gist of the method: as §2
Test [24] in a line: Growth inhibition of human M14 cells at 250 nM after 24 hrs by trypan blue dye exclusion assay. The class given is functional. The conditions noted are these: M14, 24 h, read-out: GI. The gist of the method:
as §3

Test [25] concerns the target T1, Telomerase reverse transcriptase. Briefly: Inhibition of telomerase activity in human MCF7 cells using biotin-labeled TeloTAGGG as primer at 250 nM preincubated for 48 hrs followed by primer addition measured after 30 mins by PCR-ELISA. The format is cell-based. The gist of the method: as §2
For test [26] the target is unchanged. The test can be described thus: Inhibition of telomerase activity in human HT-29 cells using biotin-labeled TeloTAGGG as primer preincubated for 48 hrs followed by primer addition measured after 30 mins by PCR-ELISA. The format is cell-based. In short, it runs like this:
as §2

Test [27] shares this target. Briefly: Inhibition of telomerase activity in human MCF7 cells using biotin-labeled TeloTAGGG as primer at 62.5 nM preincubated for 48 hrs followed by primer addition measured after 30 mins by PCR-ELISA. The class given is cell-based. In short, it runs like this: as §2
For test [28] the target is unchanged. The test can be described thus: Inhibition of telomerase activity in human MCF7 cells using biotin-labeled TeloTAGGG as primer at 31.2 nM preincubated for 48 hrs followed by primer addition measured after 30 mins by PCR-ELISA. The format is cell-based. In short, it runs like this: as §2
Test [29] has the same target. The test can be described thus: Inhibition of telomerase activity in human M14 cells using biotin-labeled TeloTAGGG as primer at 31.2 nM preincubated for 48 hrs followed by primer addition measured after 30 mins by PCR-ELISA. The class given is cell-based. The gist of the method:
as §2

For test [30] the target is unchanged. Briefly: Inhibition of telomerase activity in human H125 cells using biotin-labeled TeloTAGGG as primer preincubated for 48 hrs followed by primer addition measured after 30 mins by PCR-ELISA. The format is cell-based. The gist of the method: as §2
Test [31] relates to SH-SY5Y. Briefly: Induction of apoptosis in human SH-SY5Y cells assessed as increase in caspase 3/7 activation at 31.2 nM after 24 hrs by caspase-glo 3/7 luminescence assay relative to control. The class given is functional. In short, it runs like this:
as §4

Molecules are shown by their SMILES. Active and inactive are the calls of the source. The calls are words filed in the database; no cut-off is given here. Where only a bound is given, the exact number is not on record here.

The inhibition is the change of the read-out against control, counted positive when it falls. As a reminder, the IC50 is the concentration at which inhibition is half-maximal. Low values mean higher potency, high ones lower potency.

T1 sequence (O14746 whole entry): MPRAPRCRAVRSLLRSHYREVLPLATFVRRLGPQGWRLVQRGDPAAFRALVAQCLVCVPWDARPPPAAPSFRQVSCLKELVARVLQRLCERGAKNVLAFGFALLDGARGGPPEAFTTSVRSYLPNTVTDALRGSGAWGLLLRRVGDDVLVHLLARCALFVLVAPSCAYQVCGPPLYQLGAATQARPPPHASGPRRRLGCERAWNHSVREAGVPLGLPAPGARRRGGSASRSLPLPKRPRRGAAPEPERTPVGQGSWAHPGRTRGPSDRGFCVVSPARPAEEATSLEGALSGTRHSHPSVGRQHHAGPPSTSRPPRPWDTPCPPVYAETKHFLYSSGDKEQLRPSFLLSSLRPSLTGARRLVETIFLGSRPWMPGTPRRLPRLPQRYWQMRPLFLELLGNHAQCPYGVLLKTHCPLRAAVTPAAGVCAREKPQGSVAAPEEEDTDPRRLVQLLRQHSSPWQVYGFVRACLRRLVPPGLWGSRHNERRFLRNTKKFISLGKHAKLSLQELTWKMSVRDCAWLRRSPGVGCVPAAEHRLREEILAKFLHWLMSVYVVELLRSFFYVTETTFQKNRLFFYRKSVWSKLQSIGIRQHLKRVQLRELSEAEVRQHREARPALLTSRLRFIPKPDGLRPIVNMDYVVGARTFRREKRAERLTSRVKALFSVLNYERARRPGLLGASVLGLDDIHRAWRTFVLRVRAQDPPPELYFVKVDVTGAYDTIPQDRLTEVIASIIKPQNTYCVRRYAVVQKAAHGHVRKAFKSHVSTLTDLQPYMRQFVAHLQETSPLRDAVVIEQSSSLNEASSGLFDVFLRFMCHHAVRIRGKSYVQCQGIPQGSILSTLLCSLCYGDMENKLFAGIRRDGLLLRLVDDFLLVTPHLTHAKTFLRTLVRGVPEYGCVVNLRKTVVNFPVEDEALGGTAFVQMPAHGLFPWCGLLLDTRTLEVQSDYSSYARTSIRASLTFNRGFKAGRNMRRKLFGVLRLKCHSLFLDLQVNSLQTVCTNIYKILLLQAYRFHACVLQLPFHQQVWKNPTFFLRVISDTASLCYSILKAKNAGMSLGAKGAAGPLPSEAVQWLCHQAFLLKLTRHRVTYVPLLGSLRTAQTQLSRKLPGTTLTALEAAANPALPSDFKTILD

Turning to `C[C@@H]1CCC[C@@]2(O[C@H](O)C=CC2=O)O1`, the inhibition of growth at 0.25 µM in [1] is 63.7%; in test [2] it was 36.7%; in [3], 58.1%.
On to `CC1CCCC2(OC(O)C=CC2=O)O1` (mixture of isomers), for which the inhibition in [4] is 67.6%; in test [8], 73.4%; in test [9], “Dose-dependent effect”; in [10], 74%; in [11] it was 69%; in [12], 24%. Moreover, the inhibition amounted to 75.7% in [15]; 63% in [16]; 67.9% in [17]; 48.7% in [18]; 13.6% in test [19]; 53.5% in [21]. Also, the inhibition was 82.6% in [22]; “Dose-dependent effect” in [23]; 78.6% in [25]; “Dose-dependent effect” in test [26]; 37.5% in test [27]; 0% in [28]. Moreover, the inhibition in [29] is 62%; in [30], “Dose-dependent effect”. Also, the inhibition of growth at 0.25 µM was greater than 90% in [5]; greater than 90% in test [6]; greater than 90% in test [13]; greater than 90% in test [14]; 61.4% in test [1]; 36.8% in test [2]. In addition, the inhibition of growth at 0.25 µM is greater than 90% in [20], greater than 90% in test [24] and 56.1% in test [3]. Further, the result with SH-SY5Y [7] was Active. Also, the IC50 in test [9], in [23], in test [26] and in test [30] was 0.0126 to 0.0852 µM throughout. The “fold change (FC)” value in the test on SH-SY5Y [31] was 8.2.
Turning to `C[C@H]1CCC[C@]2(O[C@@H](O)C=CC2=O)O1`, the inhibition of growth at 0.25 µM in test [1] is 66.6%; in test [2], 40.4%; in [3], 64.4%.

For the origin of these results see ChEMBL document CHEMBL3861986, “Synthesis and Enantiomeric Separation of a Novel Spiroketal Derivative: A Potent Human Telomerase Inhibitor with High in Vitro Anticancer Activity” (J Med Chem, 2016).
